Data from ChEMBL document CHEMBL5532690, “Antitubercular activity of 2-mercaptobenzothiazole derivatives targeting Mycobacterium tuberculosis type II NADH dehydrogenase” (RSC Med Chem, 2024).
Values after ≈ are worked out from the molar mass of the structure shown. Active and inactive are the calls of the source. No cut-off for these calls is given here.

What was measured:
[1] = test system: Mycobacterium tuberculosis; test: Antitubercular activity against isoniazid-resistant Mycobacterium tuberculosis mc2 8243 measured after 10 days by liquid broth microdilution assay; type: functional; conditions: mc2 8243, 240 h, time 10 day
Outline: (§1)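 Broth microdilution in 7H9 with glycerol, ADS and 0.05% tyloxapol, supplemented with L-methionine, L-leucine (50 mg L−1 each), L-arginine (200 mg L−1) and D-pantothenate (24 mg L−1). Inoculum was diluted to OD600 0.005 (1.0 × 10^6 CFU ml−1) and added to two-fold serial dilutions. After 10 days at 37 °C, MIC was the lowest concentration without visible turbidity.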

[2] = test system: Mycobacterium tuberculosis; test: Antitubercular activity against isoniazid and rifampicin resistant Mycobacterium tuberculosis mc2 8259 measured after 10 days by liquid broth microdilution assay; type: functional; conditions: mc2 8259, 240 h, time 10 day; outline: as §1
[3] = test system: Mycobacterium tuberculosis; test: Antitubercular activity against rifampicin-resistant Mycobacterium tuberculosis mc2 8247 measured after 10 days by liquid broth microdilution assay; type: functional; conditions: mc2 8247, 240 h, time 10 day; outline: as §1
[4] = test system: Mycobacterium tuberculosis; test: Inhibition of NDH-2 in Mycobacterium tuberculosis transformed with pMV762-Peredox-mCherry assessed as change in NADH/NAD+ ratio at 59.16 ug/ml incubated for 24 hrs by fluorimetric assay; conditions: dose 59.16 µg/ml
[5] = test system: Mycobacterium tuberculosis; test: Inhibition of NDH-2 in Mycobacterium tuberculosis transformed with pMV762-Peredox-mCherry assessed as change in NADH/NAD+ ratio at 2.5 ug/ml incubated for 24 hrs by fluorimetric assay; conditions: dose 2.5 µg/ml
[6] = test system: Mycobacterium tuberculosis; test: Inhibition of NDH-2 in Mycobacterium tuberculosis transformed with pMV762-Peredox-mCherry incubated for 24 hrs by fluorimetric assay
Outline: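 Peredox-mCherry reporter Mtb was grown in supplemented 7H9 to OD600 0.4–0.6 and inoculated onto compounds, then held at 37 °C for 24 h. Fluorescence was read at ex 400/em 510 nm and ex 587/em 615 nm. The green/red ratio was taken as NADH/NAD+. Triplicates; one-way ANOVA with Dunnett's test.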

O=C(CSc1nc2c(Br)cc(F)cc2s1)NC1CCCCC1
MIC90 [1]: 8 µg/mL (≈ 19.8 µM) | MIC90 [2]: 8 µg/mL (≈ 19.8 µM) | MIC90 [3]: 4 µg/mL (≈ 9.92 µM)

C=C(C)[C@H]1Cc2c(ccc3c2O[C@@H]2COc4cc(OC)c(OC)cc4[C@@H]2C3=O)O1 [ROTENONE]
inhibition [4]: Active

NNC(=O)c1ccncc1 [ISONIAZID]
MIC90 [1]: > 128 µg/mL | MIC90 [2]: > 128 µg/mL | MIC90 [3]: 0.25 µg/mL (≈ 1.82 µM)

CC(C)/N=c1\cc2n(-c3ccc(Cl)cc3)c3ccccc3nc-2cc1Nc1ccc(Cl)cc1 [CLOFAZIMINE]
inhibition [5]: inactive

CC(C)c1ccc2nc(SCC(=O)NC3CCCCC3)sc2c1
MIC90 [1]: 4 µg/mL (≈ 11.5 µM) | MIC90 [2]: 4 µg/mL (≈ 11.5 µM) | MIC90 [3]: 4 µg/mL (≈ 11.5 µM) | inhibition [6]: Active

Cc1cc(C)c2nc(SCC(=O)NC3CCCCC3)sc2c1
MIC90 [1]: 4 µg/mL (≈ 12 µM) | MIC90 [2]: 4 µg/mL (≈ 12 µM) | MIC90 [3]: 8 µg/mL (≈ 23.9 µM) | inhibition [6]: Active

CO[C@H]1/C=C/O[C@@]2(C)Oc3c(C)c(O)c4c(O)c(c(/C=N/N5CCN(C)CC5)c(O)c4c3C2=O)NC(=O)/C(C)=C\C=C\[C@H](C)[C@H](O)[C@@H](C)[C@@H](O)[C@@H](C)[C@H](OC(C)=O)[C@@H]1C [RIFAMPIN]
MIC90 [1]: 0.12 µg/mL (≈ 0.146 µM) | MIC90 [2]: > 128 µg/mL | MIC90 [3]: > 128 µg/mL

O=C(CSc1nc2ccccc2c(=O)[nH]1)NC1CCCCC1
MIC90 [1]: 0.125 µg/mL (≈ 0.394 µM) | MIC90 [2]: 0.125 µg/mL (≈ 0.394 µM) | MIC90 [3]: 0.25 µg/mL (≈ 0.788 µM)
